According to ChEMBL document CHEMBL5346963, “Innovative Strategy toward Mutant CFTR Rescue in Cystic Fibrosis: Design and Synthesis of Thiadiazole Inhibitors of the E3 Ligase RNF5” (J Med Chem, 2023):
Values belong to the molecule of their own block, whether it stands above or below them. Active and inactive are the calls of the source. Unless noted, the rule behind the calls is not given here.

Experiments:
CFBE41o- [1] = experiment: Antiproliferative activity against human CFBE41o- cells harbouring CFTR F508del mutant/HS-YFP at 5 uM incubated for 48 hrs; assay type: toxicity, cell-based
Outline: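 Cells plated at 5000/well and treated after 6 h with compound (5 μM) or DMSO. Cell-covered area was followed by the YFP signal over 48 h on a high-content imager. Means ± SEM, n = 6. Three independent experiments; ANOVA with Dunnett test.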

CFBE41o- [2] = experiment: Induction of apoptosis in human CFBE41o- cells assessed as increase in apoptosis at 1 uM incubated for 24 hrs by Hoechst 33342 and propidium iodide staining based analysis; assay type: toxicity, cell-based
Outline: (§1)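 Cells were plated at 10,000/well and treated after 6 h with compound (5, 20, 100 μM), VX-809 (1 μM), MG132 (50 μM) or DMSO for 24 h. Hoechst 33342 counted total nuclei and propidium iodide counted apoptotic nuclei, by high-content imaging. Means ± SEM; ANOVA with Dunnett test.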

[3] = Aggregation property of the compound in PBS buffer at pH 7.5 by 1D 1H-NMR analysis; assay type: physicochemical
Outline: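 Solubility by 1H 1D NMR and aggregation by WaterLOGSY at 298 K in PBS pH 7.5 with 1 μM ZnCl2, 1 mM DTT, 10% D2O, 1% DMSO-d6. Theoretical concentrations 20, 50 and 100 μM, with 200 μM 4-trifluoromethyl benzoic acid as internal reference. WaterLOGSY: mixing time 1.7 s, relaxation delay 2 s, 256 scans.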

CFBE41o- [4] = experiment: Induction of autophagy in human CFBE41o- cells harbouring CFTR F508del mutant assessed as increase in number of autophagic vacuoles at 5 uM incubated for 24 hrs by confocal microscopy based analysis; assay type: functional, cell-based
Outline: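 CFBE41o– F508del/HS-YFP cells (50,000/well) were treated 24 h with compound (5 μM), VX-809 (1 μM) or DMSO. SAR405 (2 μM) and torin1 (20 nM) were added near the end of incubation. Cells were then loaded with 50 μM MDC in PBS for 10 min at 37 °C, washed, and imaged. MDC spot number was normalized to control. n = 3; ANOVA with Dunnett test.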

[5] = molecular target: Cystic fibrosis transmembrane conductance regulator (Homo sapiens, UniProt P13569, F508DEL); experiment: Corrector activity at CFTR F508del mutant in human CFBE41o- cells coexpressing HS-YFP incubated for 25 mins by microplate reader based analysis; assay type: cell-based
Sequence of Cystic fibrosis transmembrane conductance regulator (P13569 as listed by the source): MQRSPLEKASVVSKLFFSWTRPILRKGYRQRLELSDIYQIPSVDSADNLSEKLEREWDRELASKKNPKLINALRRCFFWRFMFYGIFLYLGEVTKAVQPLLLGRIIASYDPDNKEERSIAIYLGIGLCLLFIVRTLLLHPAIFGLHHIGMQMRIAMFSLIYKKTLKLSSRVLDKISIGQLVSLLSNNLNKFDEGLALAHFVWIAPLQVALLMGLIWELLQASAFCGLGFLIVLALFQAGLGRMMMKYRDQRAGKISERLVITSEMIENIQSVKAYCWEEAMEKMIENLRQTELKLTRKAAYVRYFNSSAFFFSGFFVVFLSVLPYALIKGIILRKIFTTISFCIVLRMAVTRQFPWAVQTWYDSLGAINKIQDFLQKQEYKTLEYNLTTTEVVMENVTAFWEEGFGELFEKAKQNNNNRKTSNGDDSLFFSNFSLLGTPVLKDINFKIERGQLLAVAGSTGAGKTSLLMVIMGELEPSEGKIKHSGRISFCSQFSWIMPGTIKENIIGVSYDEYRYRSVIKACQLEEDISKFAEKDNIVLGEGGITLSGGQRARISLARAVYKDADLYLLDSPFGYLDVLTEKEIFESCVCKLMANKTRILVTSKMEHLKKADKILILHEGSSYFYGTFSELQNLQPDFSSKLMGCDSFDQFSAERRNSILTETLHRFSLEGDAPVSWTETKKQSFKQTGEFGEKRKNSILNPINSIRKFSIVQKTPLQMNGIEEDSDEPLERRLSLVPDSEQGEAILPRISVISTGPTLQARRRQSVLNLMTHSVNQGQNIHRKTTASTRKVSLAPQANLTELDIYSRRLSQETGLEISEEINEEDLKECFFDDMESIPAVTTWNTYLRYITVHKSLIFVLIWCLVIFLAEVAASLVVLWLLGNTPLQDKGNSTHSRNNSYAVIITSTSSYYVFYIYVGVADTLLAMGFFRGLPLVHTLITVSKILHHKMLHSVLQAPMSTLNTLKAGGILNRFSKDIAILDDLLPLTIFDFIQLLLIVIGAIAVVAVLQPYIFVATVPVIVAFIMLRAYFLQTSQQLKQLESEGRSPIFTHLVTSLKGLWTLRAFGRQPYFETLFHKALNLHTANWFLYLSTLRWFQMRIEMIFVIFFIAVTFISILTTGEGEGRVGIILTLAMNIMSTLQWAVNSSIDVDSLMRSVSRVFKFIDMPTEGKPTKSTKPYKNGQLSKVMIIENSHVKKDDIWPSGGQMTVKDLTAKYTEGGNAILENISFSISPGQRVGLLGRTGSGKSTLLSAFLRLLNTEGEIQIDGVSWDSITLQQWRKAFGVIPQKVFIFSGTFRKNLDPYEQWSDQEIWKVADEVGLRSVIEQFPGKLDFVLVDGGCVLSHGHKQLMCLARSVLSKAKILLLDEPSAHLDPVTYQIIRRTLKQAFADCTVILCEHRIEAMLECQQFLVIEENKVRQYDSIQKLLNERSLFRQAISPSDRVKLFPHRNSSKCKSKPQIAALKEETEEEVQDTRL
Outline: (§2)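 CFBE41o– cells stably expressing F508del-CFTR and HS-YFP were treated 24 h after seeding; DMSO and VX-809 (1 μM) served as controls. Cells were stimulated 25 min with forskolin (20 μM) plus VX-770 (1 μM). YFP was read for 2 s before and 12 s after iodide injection. Initial slope came from an exponential fit of the final 11 s. Three independent experiments.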

[6] = tested on: Cystic fibrosis transmembrane conductance regulator (Homo sapiens), P13569 [F508del]; experiment: Corrector activity at CFTR F508del mutant in human CFBE41o- cells assessed as increase in CFTR mutant activity at 5 uM in presence of VX-809 incubated for 24 hrs; assay type: cell-based; outline: as §2
Sequence of Cystic fibrosis transmembrane conductance regulator (Homo sapiens), P13569 [F508del] (P13569 as listed by the source): as above

[7] = tested on: Cystic fibrosis transmembrane conductance regulator (Homo sapiens), P13569 [F508del]; experiment: Corrector activity at CFTR F508del mutant in human CFBE41o- cells assessed as increase in CFTR mutant activity at 5 uM in presence of VX-445 incubated for 24 hrs; assay type: cell-based; outline: as §2
[8] = tested on: Cystic fibrosis transmembrane conductance regulator (Homo sapiens), P13569 [F508del]; experiment: Corrector activity at CFTR F508del mutant in human CFBE41o- cells assessed as increase in CFTR mutant activity at 5 uM in presence of VX-661/VX-445 incubated for 24 hrs; assay type: cell-based; outline: as §2
[9] = tested on: Cystic fibrosis transmembrane conductance regulator (Homo sapiens), P13569 [F508del]; experiment: Corrector activity at CFTR F508del mutant in human CFBE41o- cells transfected with NT siRNA assessed as increase in CFTR mutant activity at 5 uM incubated for 24 hrs; assay type: cell-based
Outline: (§3)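 CFBE41o– F508del/HS-YFP cells were reverse-transfected with 50 nM (final) NT or RNF5 siRNA using lipofectamine 2000. Medium was changed next day, then compounds were given for 24 h at 37 °C. Readout was the YFP iodide-influx assay after forskolin (20 μM) plus VX-770 (1 μM) stimulation.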

[10] = tested on: Cystic fibrosis transmembrane conductance regulator (Homo sapiens), P13569 [F508del]; experiment: Corrector activity at CFTR F508del mutant in human CFBE41o- cells transfected with NT siRNA assessed as increase in CFTR mutant activity at 5 uM incubated for 24 hrs in presence of VX-661/VX-445; assay type: cell-based; outline: as §3
[11] = tested on: Cystic fibrosis transmembrane conductance regulator (Homo sapiens), P13569 [F508del]; experiment: Corrector activity at CFTR F508del mutant in human CFBE41o- cells transfected with RNF5 siRNA assessed as increase in CFTR mutant activity at 5 uM incubated for 24 hrs; assay type: cell-based; outline: as §3
[12] = tested on: Cystic fibrosis transmembrane conductance regulator (Homo sapiens), P13569 [F508del]; experiment: Corrector activity at CFTR F508del mutant in human CFBE41o- cells transfected with RNF5 siRNA assessed as increase in CFTR mutant activity at 5 uM incubated for 24 hrs in presence of VX-661/VX-445; assay type: cell-based; outline: as §3
[13] = tested on: Cystic fibrosis transmembrane conductance regulator (Homo sapiens), P13569 [F508del]; experiment: Corrector activity at CFTR F508del mutant in human CFBE41o- cells assessed as rescue of CFTR mutant at 5 uM incubated for 24 hrs in presence of VX661/VX-445 by Western blot analysis; assay type: cell-based
[14] = tested on: Cystic fibrosis transmembrane conductance regulator (Homo sapiens), P13569 [F508del]; experiment: Corrector activity at CFTR F508del mutant in human CFBE41o- cells assessed as appearance of CFTR mutant forms at 5 uM incubated for 24 hrs in presence of MG-132 by Western blot analysis; assay type: cell-based
Outline: (§4)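 Confluent CFBE41o– F508del cells were treated 24 h, with MG-132 (10 μM) or DMSO in the last 4 h. Lysate (600 μg protein) was immunoprecipitated with rabbit anti-CFTR (2 μg, 1 h RT) and protein A/G beads, then eluted reducing. Samples ran on 4–15% gradient SDS-PAGE and were western blotted. Bands were read by chemiluminescence, with densitometry of ubiquitylated CFTR.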

[15] = tested on: Cystic fibrosis transmembrane conductance regulator (Homo sapiens), P13569 [F508del]; experiment: Corrector activity at CFTR F508del mutant in human CFBE41o- cells assessed as decrease in accumulation of ubiquitylated CFTR at 5 uM incubated for 24 hrs in presence of VX-661/VX-445 by Western blot analysis; assay type: cell-based; outline: as §4
CFBE41o- [16] = experiment: Induction of apoptosis in human CFBE41o- cells assessed as increase in apoptosis at 100 uM incubated for 24 hrs by Hoechst 33342 and propidium iodide staining based analysis; assay type: toxicity, cell-based; outline: as §1
[17] = tested on: Cystic fibrosis transmembrane conductance regulator (Homo sapiens), P13569 [F508del]; experiment: Corrector activity at CFTR F508del mutant in human CFBE41o- cells assessed as rescue of CFTR mutant at 3 uM incubated for 24 hrs in presence of VX-661 by Western blot analysis; assay type: cell-based
[18] = tested on: Cystic fibrosis transmembrane conductance regulator (Homo sapiens), P13569 [F508del]; experiment: Corrector activity at CFTR F508del mutant in human CFBE41o- cells assessed as decrease in accumulation of ubiquitylated CFTR at 3 uM incubated for 24 hrs in presence of VX-661 by Western blot analysis; assay type: cell-based; outline: as §4
[19] = tested on: Cystic fibrosis transmembrane conductance regulator (Homo sapiens), P13569 [F508del]; experiment: Corrector activity at CFTR F508del mutant in human CFBE41o- cells assessed as appearance of CFTR mutant forms at 10 uM incubated for 4 hrs by Western blot analysis; assay type: cell-based
[20] = tested on: Cystic fibrosis transmembrane conductance regulator (Homo sapiens), P13569 [F508del]; experiment: Corrector activity at CFTR F508del mutant in human CFBE41o- cells assessed as decrease in accumulation of ubiquitylated CFTR at 10 uM incubated for 4 hrs in presence of MG-132 by Western blot analysis; assay type: cell-based; outline: as §4

SMILES: Cc1ccc(NC(=O)C2(c3ccc4c(c3)OC(F)(F)O4)CC2)nc1-c1cccc(C(=O)O)c1 [LUMACAFTOR]
Activity (CFBE41o- [1]): Non-Toxic | Activity (CFBE41o- [2]): Toxic

Activity [3]: Not Active | EC50 [5]: 1200 nM | Activity [6]: Active | Activity [7]: Active | Activity [8]: Active | Activity [9]: Active | Activity [10]: Active | Activity [11]: inactive | Activity [12]: inactive | Activity [13]: Active | Activity [14]: inactive | Activity [15]: Active
SMILES: COc1cccc(Cn2c(C)ns/c2=N\C(=N\c2ccccc2)c2ccccc2)c1
Activity (CFBE41o- [1]): Non-Toxic | Activity (CFBE41o- [4]): Active

SMILES: CNc1cccc(Cn2c(C)ns/c2=N\C(=N\c2ccccc2)c2ccccc2)c1
Activity (CFBE41o- [1]): Non-Toxic | Activity (CFBE41o- [4]): Active

SMILES: Cc1ns/c(=N\C(=N\c2ccccc2)c2ccccc2)n1Cc1ccc(Cl)cc1
Activity (CFBE41o- [1]): Non-Toxic

SMILES: CCOc1cccc(Cn2c(C)ns/c2=N\C(=N\c2ccccc2)c2ccccc2)c1
Activity (CFBE41o- [1]): Non-Toxic

SMILES: Cc1ns/c(=N\C(=N\c2ccccc2)c2ccccc2)n1Cc1cccc(F)c1
Activity (CFBE41o- [1]): Non-Toxic

Activity [3]: Not Active | EC50 [5]: 1600 nM
SMILES: Cc1ns/c(=N\C(=N\c2ccccc2)c2ccccc2)n1Cc1cccc(O)c1
Activity (CFBE41o- [1]): Non-Toxic | Activity (CFBE41o- [16]): Toxic

SMILES: Cc1ns/c(=N\C(=N\c2ccccc2)c2ccccc2)n1Cc1cccc(Cl)c1
Activity (CFBE41o- [1]): Non-Toxic

Activity [3]: Not Active
SMILES: Cc1ns/c(=N\C(=N\c2ccccc2)c2ccccc2)n1Cc1ccccc1N
Activity (CFBE41o- [1]): Non-Toxic | Activity (CFBE41o- [16]): Toxic

Activity [17]: Active | Activity [18]: Active
SMILES: Cc1nn(C)cc1S(=O)(=O)NC(=O)c1ccc(-n2ccc(OCC(C)(C)C(F)(F)F)n2)nc1N1C[C@@H](C)CC1(C)C

Activity [19]: Active | Activity [20]: inactive
SMILES: CC(C)C[C@@H](C=O)NC(=O)[C@H](CC(C)C)NC(=O)[C@H](CC(C)C)NC(=O)OCc1ccccc1

SMILES: Cc1ns/c(=N\C(=N\c2ccccc2)c2ccccc2)n1Cc1ccccc1Cl
Activity (CFBE41o- [1]): Non-Toxic | Activity (CFBE41o- [16]): Toxic

SMILES: Cc1ns/c(=N\C(=N\c2ccccc2)c2ccccc2)n1Cc1cccc(N(C)C)c1
Activity (CFBE41o- [1]): Non-Toxic

Activity [3]: Not Active
SMILES: Cc1ns/c(=N\C(=N\c2ccccc2)c2ccccc2)n1-c1ccccc1
Activity (CFBE41o- [1]): Non-Toxic | Activity (CFBE41o- [16]): Toxic | Activity (CFBE41o- [4]): inactive
